Experimental data taken from ChEMBL document CHEMBL4261600 (Eur J Med Chem, 2018).
Calls of active or inactive are those of the source.

Columns and labels:
[1] = test system: HL-60; assay: Induction of apoptosis in human HL60 cells assessed as decrease in c-MYC level after 2 hrs by immunoblotting analysis; assay type: functional, cell-based
[2] = MRT (0 to t) in beagle dog at 2 mg/kg, iv by LC-MS/MS analysis; assay type: ADME, organism-based, Canis lupus familiaris; details: in vivo
[3] = biological target: Ankyrin repeat and protein kinase domain-containing protein 1 (Homo sapiens) (UniProt Q8NFD2); assay: Binding affinity to wild-type human partial length ANKK1 (M1 to A305 residues) expressed in mammalian expression system assessed as remaining unbound target protein level at 1000 nM by Kinomescan method relative to control
Summary of the method: (§1)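 Profiled in a KINOMEscan binding panel with the inhibitor at a single concentration of 1 μM. Binding to each kinase was read out as percent of control, relative to a DMSO control. Strong binders were defined as those with a percent control value below 1.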

[4] = biological target: Calcium/calmodulin-dependent protein kinase type II subunit beta (Homo sapiens) (UniProt Q13554); assay: Binding affinity to wild-type human partial length CAMK2B (M1 to Q380 residues) expressed in bacterial expression system assessed as remaining unbound target protein level at 1000 nM by Kinomescan method relative to control; summary of the method: as §1
Calcium/calmodulin-dependent protein kinase type II subunit beta (Homo sapiens), sequence (Q13554 whole entry, the tested form may be a part): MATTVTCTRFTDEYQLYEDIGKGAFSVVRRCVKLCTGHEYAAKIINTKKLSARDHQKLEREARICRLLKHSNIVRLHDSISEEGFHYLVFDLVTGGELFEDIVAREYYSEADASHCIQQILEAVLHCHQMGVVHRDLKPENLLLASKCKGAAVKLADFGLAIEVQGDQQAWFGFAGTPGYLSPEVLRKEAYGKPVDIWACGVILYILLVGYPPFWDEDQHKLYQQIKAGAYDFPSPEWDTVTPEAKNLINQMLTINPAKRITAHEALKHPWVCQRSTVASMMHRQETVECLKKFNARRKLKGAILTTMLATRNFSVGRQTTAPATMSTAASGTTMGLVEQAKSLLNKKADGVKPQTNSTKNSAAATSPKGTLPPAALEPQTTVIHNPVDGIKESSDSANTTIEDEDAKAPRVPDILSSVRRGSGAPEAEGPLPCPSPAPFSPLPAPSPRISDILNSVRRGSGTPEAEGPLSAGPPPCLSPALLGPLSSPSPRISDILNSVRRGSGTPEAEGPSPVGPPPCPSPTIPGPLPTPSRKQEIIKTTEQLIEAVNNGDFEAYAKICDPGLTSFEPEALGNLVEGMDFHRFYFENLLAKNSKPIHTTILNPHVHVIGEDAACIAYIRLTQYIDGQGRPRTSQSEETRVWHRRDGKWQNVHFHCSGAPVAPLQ

[5] = biological target: Death-associated protein kinase 3 (Homo sapiens) (UniProt O43293); assay: Binding affinity to wild-type human partial length DAPK3 (M1 to A277 residues) expressed in bacterial expression system assessed as remaining unbound target protein level at 1000 nM by Kinomescan method relative to control
Summary of the method: (§2)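 KINOMEscan binding panel of 468 kinases/mutants. Inhibitor was tested at a single concentration of 1 μM. Binding is reported as percent of control, defined relative to a DMSO control.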

[6] = biological target: Epidermal growth factor receptor (Homo sapiens) (UniProt P00533); assay: Binding affinity to human partial length EGFR E746-A750del mutant expressed in bacterial expression system assessed as remaining unbound target protein level at 1000 nM by Kinomescan method relative to control
Summary of the method: (§3)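 KINOMEscan competition-binding profiling across the panel of 468 kinases and mutants, with inhibitor tested at 1 μM. Binding is expressed as percent of control, with DMSO as the reference control.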

[7] = test system: Epidermal growth factor receptor (Homo sapiens), P00533 [G719S]; assay: Binding affinity to human partial length EGFR G719S mutant (R669 to V1011 residues) expressed in bacterial expression system assessed as remaining unbound target protein level at 1000 nM by Kinomescan method relative to control; summary of the method: as §3
[8] = test system: Epidermal growth factor receptor (Homo sapiens), P00533 [T790M]; assay: Binding affinity to human partial length EGFR T790M mutant (R669 to G1022 residues) expressed in mammalian expression system assessed as remaining unbound target protein level at 1000 nM by Kinomescan method relative to control; summary of the method: as §3
[9] = biological target: Ephrin type-A receptor 8 (Homo sapiens) (UniProt P29322); assay: Binding affinity to wild-type human partial length EPHA8 (Q608 to C920 residues) expressed in bacterial expression system assessed as remaining unbound target protein level at 1000 nM by Kinomescan method relative to control
[10] = test system: Receptor-type tyrosine-protein kinase FLT3 (Homo sapiens), P36888 [R834Q]; assay: Binding affinity to human partial length FLT3 R834Q mutant (V592 to Y969 residues) expressed in mammalian expression system assessed as remaining unbound target protein level at 1000 nM by Kinomescan method relative to control; summary of the method: as §3
[11] = biological target: Receptor-type tyrosine-protein kinase FLT3 (Homo sapiens) (UniProt P36888); assay: Binding affinity to wild-type human partial length autoinhibited FLT3 (H564 to Y969 residues) expressed in mammalian expression system assessed as remaining unbound target protein level at 1000 nM by Kinomescan method relative to control
[12] = biological target: Tyrosine-protein kinase JAK2 (Homo sapiens) (UniProt O60674); assay: Binding affinity to wild-type human partial length JAK2 JH1 catalytic domain (A829 to G1132 residues) expressed in mammalian expression system assessed as remaining unbound target protein level at 1000 nM by Kinomescan method relative to control
[13] = test system: Mast/stem cell growth factor receptor Kit (Homo sapiens), P10721 [D816V]; assay: Binding affinity to human partial length KIT D816V mutant (I571 to D952 residues) expressed in bacterial expression system assessed as remaining unbound target protein level at 1000 nM by Kinomescan method relative to control; summary of the method: as §3
Mast/stem cell growth factor receptor Kit (Homo sapiens), P10721 [D816V], sequence (P10721 whole entry D816V, the tested form may be a part): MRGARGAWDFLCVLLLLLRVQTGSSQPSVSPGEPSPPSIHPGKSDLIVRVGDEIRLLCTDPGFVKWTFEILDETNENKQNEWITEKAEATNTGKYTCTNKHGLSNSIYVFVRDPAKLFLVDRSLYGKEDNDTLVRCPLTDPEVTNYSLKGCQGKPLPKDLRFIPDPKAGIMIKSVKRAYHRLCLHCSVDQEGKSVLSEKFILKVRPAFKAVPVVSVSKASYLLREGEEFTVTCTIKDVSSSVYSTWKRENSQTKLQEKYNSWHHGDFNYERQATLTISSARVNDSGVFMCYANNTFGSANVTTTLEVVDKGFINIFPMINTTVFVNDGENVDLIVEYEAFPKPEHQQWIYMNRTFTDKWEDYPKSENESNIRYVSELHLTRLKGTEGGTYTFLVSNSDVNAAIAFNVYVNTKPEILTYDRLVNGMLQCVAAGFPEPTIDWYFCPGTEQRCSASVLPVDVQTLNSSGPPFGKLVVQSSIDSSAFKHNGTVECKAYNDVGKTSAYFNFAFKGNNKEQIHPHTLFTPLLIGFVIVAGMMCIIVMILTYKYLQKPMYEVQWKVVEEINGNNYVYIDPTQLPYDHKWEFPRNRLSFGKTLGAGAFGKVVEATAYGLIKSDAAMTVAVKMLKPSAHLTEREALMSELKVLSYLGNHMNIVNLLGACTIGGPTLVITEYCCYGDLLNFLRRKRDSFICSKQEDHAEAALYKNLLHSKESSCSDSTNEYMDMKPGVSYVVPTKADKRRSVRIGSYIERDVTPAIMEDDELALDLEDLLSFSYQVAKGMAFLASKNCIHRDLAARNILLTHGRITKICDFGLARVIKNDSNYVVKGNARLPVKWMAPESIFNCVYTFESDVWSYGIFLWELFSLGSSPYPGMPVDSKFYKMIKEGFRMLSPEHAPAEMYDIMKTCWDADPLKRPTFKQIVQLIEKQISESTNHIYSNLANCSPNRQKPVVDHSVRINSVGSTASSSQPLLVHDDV

[14] = biological target: Leukocyte tyrosine kinase receptor (Homo sapiens) (UniProt P29376); assay: Binding affinity to wild-type human partial length LTK (P422 to S744 residues) expressed in bacterial expression system assessed as remaining unbound target protein level at 1000 nM by Kinomescan method relative to control; summary of the method: as §2
[15] = biological target: Tyrosine-protein kinase Mer (Homo sapiens) (UniProt Q12866); assay: Binding affinity to wild-type human partial length MERTK (R557 to L884 residues) expressed in bacterial expression system assessed as remaining unbound target protein level at 1000 nM by Kinomescan method relative to control; summary of the method: as §2
Tyrosine-protein kinase Mer (Homo sapiens), sequence (Q12866 whole entry, the tested form may be a part, canonical isoform): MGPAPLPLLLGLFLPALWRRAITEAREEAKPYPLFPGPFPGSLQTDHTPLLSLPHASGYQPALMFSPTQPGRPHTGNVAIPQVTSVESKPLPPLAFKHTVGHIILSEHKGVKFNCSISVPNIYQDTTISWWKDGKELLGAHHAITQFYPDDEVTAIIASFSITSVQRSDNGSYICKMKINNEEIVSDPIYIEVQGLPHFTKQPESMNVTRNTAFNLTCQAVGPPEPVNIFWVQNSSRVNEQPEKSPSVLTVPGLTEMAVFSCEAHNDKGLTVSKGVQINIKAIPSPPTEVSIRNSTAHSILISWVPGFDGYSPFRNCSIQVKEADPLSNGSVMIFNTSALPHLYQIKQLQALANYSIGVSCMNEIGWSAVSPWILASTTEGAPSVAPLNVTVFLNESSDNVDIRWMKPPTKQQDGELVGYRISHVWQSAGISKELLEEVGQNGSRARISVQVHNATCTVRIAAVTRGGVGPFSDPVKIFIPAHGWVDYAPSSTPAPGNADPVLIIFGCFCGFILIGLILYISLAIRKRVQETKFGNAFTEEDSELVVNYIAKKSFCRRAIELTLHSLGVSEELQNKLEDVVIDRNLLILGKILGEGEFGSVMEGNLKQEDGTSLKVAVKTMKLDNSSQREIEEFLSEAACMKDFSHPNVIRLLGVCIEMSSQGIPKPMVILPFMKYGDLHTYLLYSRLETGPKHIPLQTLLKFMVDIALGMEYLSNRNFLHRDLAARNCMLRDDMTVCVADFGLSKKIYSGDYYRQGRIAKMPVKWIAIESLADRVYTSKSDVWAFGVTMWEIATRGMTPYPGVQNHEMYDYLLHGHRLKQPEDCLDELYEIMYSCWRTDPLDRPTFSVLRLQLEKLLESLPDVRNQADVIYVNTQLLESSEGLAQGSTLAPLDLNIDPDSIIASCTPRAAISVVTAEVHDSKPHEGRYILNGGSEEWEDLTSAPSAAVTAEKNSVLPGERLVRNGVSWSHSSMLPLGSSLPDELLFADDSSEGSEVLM

[16] = biological target: Phosphatidylinositol 4,5-bisphosphate 3-kinase catalytic subunit beta isoform (Homo sapiens) (UniProt P42338); assay: Binding affinity to wild-type human partial length PIK3CB (P118 to S1070 residues) expressed in mammalian expression system assessed as remaining unbound target protein level at 1000 nM by Kinomescan method relative to control
Phosphatidylinositol 4,5-bisphosphate 3-kinase catalytic subunit beta isoform (Homo sapiens), sequence (P42338 whole entry, looked up, the tested form may be a part, canonical isoform): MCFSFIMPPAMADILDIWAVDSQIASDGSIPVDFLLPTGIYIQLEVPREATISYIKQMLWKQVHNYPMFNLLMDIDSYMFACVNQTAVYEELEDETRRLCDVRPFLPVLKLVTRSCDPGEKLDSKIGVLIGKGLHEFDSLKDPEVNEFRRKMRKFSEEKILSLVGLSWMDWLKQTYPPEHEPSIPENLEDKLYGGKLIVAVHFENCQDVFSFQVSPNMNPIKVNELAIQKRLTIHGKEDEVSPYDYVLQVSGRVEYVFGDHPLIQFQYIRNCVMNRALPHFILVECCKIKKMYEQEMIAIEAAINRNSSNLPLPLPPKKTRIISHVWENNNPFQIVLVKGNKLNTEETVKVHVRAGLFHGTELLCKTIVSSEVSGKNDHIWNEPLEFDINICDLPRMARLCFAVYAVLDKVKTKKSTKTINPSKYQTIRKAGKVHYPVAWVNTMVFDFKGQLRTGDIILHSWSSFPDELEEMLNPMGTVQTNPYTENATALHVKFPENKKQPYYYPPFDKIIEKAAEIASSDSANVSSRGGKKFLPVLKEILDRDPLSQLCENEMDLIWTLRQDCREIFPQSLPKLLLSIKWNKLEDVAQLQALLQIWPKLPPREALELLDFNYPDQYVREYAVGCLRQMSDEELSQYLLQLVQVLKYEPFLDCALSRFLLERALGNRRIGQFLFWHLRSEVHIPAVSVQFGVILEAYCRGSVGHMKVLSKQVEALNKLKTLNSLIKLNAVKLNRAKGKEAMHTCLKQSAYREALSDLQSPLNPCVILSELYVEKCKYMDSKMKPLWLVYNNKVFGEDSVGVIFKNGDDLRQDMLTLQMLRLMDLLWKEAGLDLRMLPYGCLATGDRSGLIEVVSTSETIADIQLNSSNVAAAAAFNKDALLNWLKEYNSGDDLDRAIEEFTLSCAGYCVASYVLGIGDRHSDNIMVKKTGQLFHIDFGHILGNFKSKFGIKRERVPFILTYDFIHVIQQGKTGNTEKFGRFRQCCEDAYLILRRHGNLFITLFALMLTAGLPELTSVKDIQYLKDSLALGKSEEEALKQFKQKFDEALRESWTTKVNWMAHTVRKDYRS

[17] = biological target: Serine/threonine-protein kinase N1 (Homo sapiens) (UniProt Q16512); assay: Binding affinity to wild-type human partial length PKN1 (E598 to C948 residues) expressed in bacterial expression system assessed as remaining unbound target protein level at 1000 nM by Kinomescan method relative to control
[18] = test system: Proto-oncogene tyrosine-protein kinase receptor Ret (Homo sapiens), P07949 [V804M]; assay: Binding affinity to human partial length RET V804M mutant (E713 to D1014 residues) expressed in bacterial expression system assessed as remaining unbound target protein level at 1000 nM by Kinomescan method relative to control; summary of the method: as §3
Proto-oncogene tyrosine-protein kinase receptor Ret (Homo sapiens), P07949 [V804M], sequence (P07949 whole entry V804M, the tested form may be a part): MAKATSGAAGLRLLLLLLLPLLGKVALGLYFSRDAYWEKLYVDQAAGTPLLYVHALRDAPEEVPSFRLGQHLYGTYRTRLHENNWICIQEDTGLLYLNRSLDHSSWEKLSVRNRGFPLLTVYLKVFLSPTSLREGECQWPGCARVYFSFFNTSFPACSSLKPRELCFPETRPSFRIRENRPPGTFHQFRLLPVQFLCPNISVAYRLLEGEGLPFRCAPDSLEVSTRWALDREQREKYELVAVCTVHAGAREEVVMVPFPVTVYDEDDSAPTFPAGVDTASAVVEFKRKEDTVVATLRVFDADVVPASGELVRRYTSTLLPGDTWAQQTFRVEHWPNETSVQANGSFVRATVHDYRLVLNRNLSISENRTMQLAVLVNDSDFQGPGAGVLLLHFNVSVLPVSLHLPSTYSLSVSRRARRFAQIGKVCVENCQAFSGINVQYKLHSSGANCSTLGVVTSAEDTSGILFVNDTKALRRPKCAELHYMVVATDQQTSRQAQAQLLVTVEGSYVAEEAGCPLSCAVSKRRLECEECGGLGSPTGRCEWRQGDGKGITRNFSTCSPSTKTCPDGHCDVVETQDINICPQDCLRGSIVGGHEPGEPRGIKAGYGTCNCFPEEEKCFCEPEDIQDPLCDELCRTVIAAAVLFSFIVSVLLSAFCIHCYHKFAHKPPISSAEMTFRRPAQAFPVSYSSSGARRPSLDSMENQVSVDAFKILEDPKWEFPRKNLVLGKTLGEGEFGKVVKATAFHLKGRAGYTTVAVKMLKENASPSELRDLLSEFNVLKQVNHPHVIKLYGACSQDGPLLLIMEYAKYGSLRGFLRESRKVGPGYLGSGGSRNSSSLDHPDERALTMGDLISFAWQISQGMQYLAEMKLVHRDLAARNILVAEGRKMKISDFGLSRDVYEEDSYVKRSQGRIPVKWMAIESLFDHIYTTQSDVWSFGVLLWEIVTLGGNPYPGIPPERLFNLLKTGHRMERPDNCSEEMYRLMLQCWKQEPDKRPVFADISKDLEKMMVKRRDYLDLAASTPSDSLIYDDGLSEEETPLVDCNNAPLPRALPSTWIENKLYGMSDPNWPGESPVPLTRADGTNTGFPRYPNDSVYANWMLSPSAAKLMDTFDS

[19] = biological target: Serine/threonine-protein kinase RIO3 (Homo sapiens) (UniProt O14730); assay: Binding affinity to wild-type human full length RIOK3 (M1 to E519 residues) expressed in bacterial expression system assessed as remaining unbound target protein level at 1000 nM by Kinomescan method relative to control
Summary of the method: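 KINOMEscan competition binding profile across a panel of 468 kinases and mutants, with the inhibitor tested at a single concentration of 1 μM. Binding is reported as percent of control, meaning signal relative to a DMSO control.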

[20] = biological target: Proto-oncogene tyrosine-protein kinase ROS (Homo sapiens) (UniProt P08922); assay: Binding affinity to wild-type human partial length ROS1 (A1921 to N2240 residues) expressed in bacterial expression system assessed as remaining unbound target protein level at 1000 nM by Kinomescan method relative to control
[21] = biological target: Serine/threonine-protein kinase WNK2 (Homo sapiens) (UniProt Q9Y3S1); assay: Binding affinity to wild-type human partial length WNK2 (V47 to D482 residues) expressed in mammalian expression system assessed as remaining unbound target protein level at 1000 nM by Kinomescan method relative to control
[22] = test system: MV4-11; assay: Cell cycle arrest in human MV4-11 cells increase in accumulation at G0/G1 phase at 0.01 to 0.03 uM after 24 hrs by propidium iodide/RNase staining based flow cytometric analysis

COCCN[C@H]1CC[C@H](Nc2cc(-c3csc(NCC4(C#N)CCOCC4)n3)c(Cl)cn2)CC1
Activity [1]: Dose-dependent effect
MRT last [2]: 9.36 h
Activity [3]: 100%
Activity [4]: 100%
Activity [5]: 63%
Activity [6]: 83%
Activity [7]: 82%
Activity [8]: 100%
Activity [9]: 92%
Activity [10]: 100%
Activity [11]: 100%
Activity [12]: 85%
Activity [13]: 87%
Activity [14]: 95%
Activity [15]: 94%
Activity [16]: 100%
Activity [17]: 87%
Activity [18]: 98%
Activity [19]: 99%
Activity [20]: 81%
Activity [21]: 92%
Activity [22]: Active
